Test results as given in ChEMBL document CHEMBL4041486, “Vobasinyl-Iboga Alkaloids from Tabernaemontana elegans: Cell Cycle Arrest and Apoptosis-Inducing Activity in HCT116 Colon Cancer Cells” (J Nat Prod, 2016).
pIC50: −log10 of the molar value.

How the values were obtained:
[1] = system: HCT-116; assay: Cell cycle arrest in human HCT116 cells assessed as accumulation at G1 phase at 2 times antiproliferative IC50 after 24 hrs by propidium iodide staining based flow cytometry (reference value: 31%); assay type: functional
[2] = system: HCT-116; assay: Cell cycle arrest in human HCT116 cells assessed as accumulation at G2/M phase at antiproliferative IC50 after 24 hrs by propidium iodide staining based flow cytometry (reference value: 30.2%); assay type: functional
[3] = system: HCT-116; assay: Growth inhibition of human HCT116 cells after 72 hrs by MTS assay; assay type: functional, cell-based; conditions: HCT-116, 72 h
How it was run: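 HCT116 grown in McCoy's 5A, 10% FBS, 37 °C, 5% CO2; 5000 cells/well; compound in DMSO added 24 h after plating, 72 h exposure. Viability by MTS/PMS reduction to formazan, absorbance 490 nm. IC50 with 95% CI by curve fit; at least three independent experiments.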

[4] = system: HCT-116; assay: Cell cycle arrest in human HCT116 cells assessed as accumulation at G1 phase at antiproliferative IC50 after 24 hrs by propidium iodide staining based flow cytometry (reference value: 31%); assay type: functional
[5] = system: HCT-116; assay: Cell cycle arrest in human HCT116 cells assessed as accumulation at G2/M phase at 2 times antiproliferative IC50 after 24 hrs by propidium iodide staining based flow cytometry (reference value: 30.2%); assay type: functional
[6] = system: HCT-116; assay: Cell cycle arrest in human HCT116 cells assessed as accumulation at S phase at antiproliferative IC50 after 24 hrs by propidium iodide staining based flow cytometry (reference value: 38.8%); assay type: functional
[7] = system: HCT-116; assay: Induction of apoptosis in human HCT116 cells assessed as caspase-3/7 activation at antiproliferative IC50 after 24 hrs by Caspase-Glo assay relative to 5-fluorouracil; assay type: functional
How it was run: (§1)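 HCT116 at 5000 cells/well exposed 24 h. Caspase-Glo 3/7 reagent (DEVD-aminoluciferin substrate) 75 μL/well, 30 min room temperature for lysis and signal build-up; luminescence read. Activity expressed as fold of the reference treatment (DMSO vehicle or 5-FU); mean ± SEM, at least three experiments.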

[8] = system: HCT-116; assay: Cytotoxicity against human HCT116 cells assessed as cell death at antiproliferative IC50 after 72 hrs by LDH release assay relative to control; assay type: functional
How it was run: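 HCT116 cells grown in McCoy's 5A with 10% FBS at 37 °C, 5% CO2, and treated 24 h after plating for 72 h with compound or DMSO vehicle. Supernatants were spun at 250g for 2 min, and attached cells were lysed. LDH reagent was added for 15 min at room temperature in the dark, and absorbance was read at 490/620 nm. Release = supernatant/(supernatant + lysate) LDH, fold over DMSO; mean ± SEM, ≥3 experiments.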

[9] = system: HCT-116; assay: Induction of apoptosis in human HCT116 cells assessed as apoptotic nuclei at antiproliferative IC50 after 24 hrs by Hoechst 33258 staining based fluorescence microscopic method (reference value: <2%); assay type: functional
How it was run: (§2)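 HCT116 seeded 150 000 cells per 35 mm dish; treated 24 h, fixed in 4% paraformaldehyde in PBS pH 7.4, 10 min 25 °C, stained Hoechst 33258 5 μg/mL, 5 min. Fluorescence microscopy; condensed or fragmented chromatin scored apoptotic; three random fields of about 100 nuclei per sample; percent apoptotic nuclei, mean ± SEM, ≥3 experiments.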

[10] = system: HCT-116; assay: Induction of apoptosis in human HCT116 cells assessed as caspase-3/7 activation at antiproliferative IC50 after 24 hrs by Caspase-Glo assay relative to DMSO control; assay type: functional; how it was run: as §1
[11] = system: HCT-116; assay: Induction of apoptosis in human HCT116 cells assessed as apoptotic nuclei at 2 times antiproliferative IC50 after 24 hrs by Hoechst 33258 staining based fluorescence microscopic method (reference value: <2%); assay type: functional; how it was run: as §2
[12] = system: HepG2; assay: Growth inhibition of human HepG2 cells after 72 hrs by MTS assay; assay type: functional, cell-based; conditions: HepG2, 72 h
How it was run: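 HepG2 grown in DMEM with 10% FBS and 1% nonessential amino acids; 5000 cells/well; medium replaced with DMSO-dissolved compound 24 h post-seeding, 72 h exposure. MTS formazan absorbance read at 490 nm. IC50 derived with 95% CI; at least three independent experiments.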

[13] = system: HCT-116; assay: Cell cycle arrest in human HCT116 cells assessed as accumulation at S phase at 2 times antiproliferative IC50 after 24 hrs by propidium iodide staining based flow cytometry (reference value: 38.8%); assay type: functional

SMILES	Activity [1]	Activity [2]	pIC50 [3]	Activity [4]	Activity [5]	Activity [6] [%]	fold change (FC) [7]	fold change (FC) [8]	Activity [9] [%]	fold change (FC) [10]	Activity [11] [%]	pIC50 [12]	Activity [13] [%]
CC[C@H]1CN(C)[C@H]2Cc3c([nH]c4ccccc34)[C@H](c3c(OC)ccc4c5c([nH]c34)C3(C(=O)OC)C[C@@H]4C[C@H]([C@H](C)O)[C@@H]3N(CC5)C4)C[C@@H]1C2C(=O)OC (stereo partly drawn)	55 - 65%	18.5%	5.08	42.3 - 49%	15.7%	39.3	1.5 - 3.7	2.5 - 2.8	11	1.6 - 5.2	13	< 5.00	19.3
CC[C@H]1CN(C)[C@H]2Cc3c([nH]c4ccccc34)[C@H](c3c(OC)ccc4c5c([nH]c34)C3(C(=O)OC)CC4C[C@H](CC)[C@@H]3N(CC5)C4=O)C[C@@H]1C2C(=O)OC (stereo partly drawn)	62 - 67.2%	21.8%	< 5.00	41.7 - 46%	16.9%	36.5	1.5 - 3.7	2.5 - 2.8	16	1.6 - 5.2	25	< 5.00	15.9
O=c1[nH]cc(F)c(=O)[nH]1 [FLUOROURACIL]	39.8%	0%	5.60	21.3%	4.48%	78.7	–	2.2 - 2.5	–	–	–	< 5.00	55.7
CC[C@@H]1CN(C)[C@H]2Cc3c([nH]c4ccccc34)[C@H](c3c(OC)ccc4c5c([nH]c34)C3(C(=O)OC)C[C@@H]4C[C@H](CC)[C@@H]3N(CC5)C4)C[C@@H]1C2C(=O)OC (stereo partly drawn)	–	–	< 5.00	–	–	–	–	–	–	–	–	< 5.00	–
CC[C@H]1CN(C)[C@H]2Cc3c([nH]c4ccccc34)[C@H](c3cc4c5c([nH]c4cc3OC)C3(C(=O)OC)CC4C[C@H](CC)[C@@H]3N(CC5)C4=O)C[C@@H]1C2C(=O)OC (stereo partly drawn)	32%	26.2 - 32%	5.06	34.4%	44 - 50.5%	39.4	1.5 - 3.7	2.5 - 2.8	16	1.6 - 5.2	37	< 5.00	17.5
CC[C@H]1CN(C)[C@H]2Cc3c([nH]c4ccccc34)[C@H](c3cc4c5c([nH]c4cc3OC)C3(C(=O)OC)C[C@@H]4C[C@H](CC)[C@@H]3N(CC5)C4)C[C@@H]1C2C(=O)OC (stereo partly drawn)	27.7%	75.7 - 77%	5.07	2.39%	43.8 - 47%	21.9	1.5 - 3.7	2.5 - 2.8	31	1.6 - 5.2	40	< 5.00	28.5
